Assay results from different studies.
Each line is one published result; the experiments were not run side by side. ≈ marks a conversion by molar mass, not a printed value.

`O=C(Nc1ccccc1-c1ccc(F)c(F)c1)c1nccnc1C(F)(F)F` has an EC50 of less than 0.1 µg/mL (Cladosporium cucumerinum; microbial growth).
The IC50 of `CCCCc1cccc(-c2cnc3c(n2)CCCC3)c1` is reported as 23.3 µM (Haemonchus contortus; parasite motility; 48 h, larva).
The MIC of `O=c1[nH]c(NCc2ccc(Cl)c(Cl)c2)nc2ncn(CCN3CCOCC3)c12` is reported as greater than 32 µg/mL (Eggerthella lenta; microbial growth, agar dilution; 48 h).
For `Cc1ccc(C(CS(=O)(=O)c2ccccc2)=NNC2=NC(=O)C(=NNc3ccccc3)S2)cc1`, the viability was 36.3% (SK-MEL-23; cell growth or viability, MTT; 6.3 µM, 48 h).
The MIC of `Cc1ncc([N+](=O)[O-])n1CCO` is reported as 0.5 µg/mL (≈ 2.92 µM) (Eggerthella lenta; microbial growth, agar dilution; 48 h).
`CCCCOc1ccc(-c2cnc3c(n2)CCCC3)cc1` gave an IC50 of 6.9 µM (Haemonchus contortus; parasite motility; 72 h, larva).
For `Cc1ccc(C(CS(=O)(=O)c2ccccc2)=NN=C2N=C(c3ccc(Br)cc3)CS2)cc1`, the viability was 63.7% (SK-MEL-23; cell growth or viability, MTT; 6.3 µM, 48 h).
For `CCCCOc1cccc(-c2cnc3c(n2)CCCC3)c1`, the IC50 was 17.7 µM (Haemonchus contortus; parasite motility; 72 h, larva).
The viability of `Cc1ccc(C(CS(=O)(=O)c2ccccc2)=NNc2nc(C)c(N=Nc3cccc(C)c3)s2)cc1` is reported as 44% (SK-MEL-23; cell growth or viability, MTT; 25 µM, 48 h).
For `Cc1cc(Nc2ncc(Cl)c(Nc3ccccc3S(=O)(=O)C(C)C)n2)c(OC(C)C)cc1C1CCNCC1`, the inhibition was 70.9% (NCI-H2228; cell growth or viability, MTT; 0.2 µg/mL, 72 h).
With `Cc1ccc(C(CS(=O)(=O)c2ccccc2)=NNC2=NC(=O)C(=NNc3ccc([N+](=O)[O-])cc3)S2)cc1` the viability was 56.6% (SK-MEL-23; cell growth or viability, MTT; 6.3 µM, 48 h).
`C[C@@H](Oc1cc(-c2cnn(C3CCNCC3)c2)cnc1N)c1c(Cl)ccc(F)c1Cl` has an inhibition of 85.2% (NCI-H2228; cell growth or viability, MTT; 5 µg/mL, 72 h).
